“Also recorded” adds a separate entry of the source. Where two headings read alike, the source gives them in different places.
Key:
[1] = test system: cisplatin-resistant derivative cell line A2780CIS; settings: cited from earlier work
[2] = test system: A2780 human ovarian carcinoma cells; settings: cited from earlier work
HaCaT, A2780, A2780CIS = assay: Photo- and dark cytotoxicity stated in words across the cell lines; assay type: cell-based, human; settings: UVA 365 nm irradiation
Outline: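 HaCaT keratinocytes (DMEM, 5% FBS, 1% non-essential amino acids) and A2780 or A2780CIS cells (RPMI, 10% FBS) were grown at 37 °C without antibiotics. Cells were PBS-washed, then exposed 1 h at 37 °C to test compound in EBSS. They received 5 J cm−2 UVA (1.77 mW cm−2, λmax 365 nm, <320 nm filtered), with sham-irradiated parallel dark plates. Read-out was neutral red uptake. IC50s came from non-linear regression, 2-4 experiments in triplicate.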

[3] = test system: Human HaCaT keratinocytes; settings: cited from earlier work
a number of cell lines = settings: photoactivated; cited from earlier work
[4] = test system: Human HaCaT keratinocytes; assay: Phototoxicity / dark cytotoxicity, neutral red uptake assay, UVA; assay type: cell-based; settings: for IC50: HaCaT
[5] = test system: cisplatin-resistant derivative cell line A2780CIS; assay: Phototoxicity / dark cytotoxicity, neutral red uptake assay, UVA; assay type: cell-based, human; settings: for IC50: neutral red dye uptake
Outline: (§1)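 Cells were kept antibiotic-free in RPMI with 10% FBS at 37 °C in 5% CO2. They were washed in PBS, then given the test compound in EBSS for 1 h at 37 °C. Light plates received 5 J cm−2 UVA (1.77 mW cm−2, λmax 365 nm, below 320 nm filtered); dark plates were sham irradiated in parallel. Read-out was neutral red uptake. IC50 came from non-linear regression, 2-4 experiments in triplicate. The ratio is cisplatin IC50 (same conditions) over complex IC50.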

[6] = test system: A2780 human ovarian carcinoma cells; assay: as above; assay type: cell-based; settings: for IC50: neutral red dye uptake; for IC50 (cisplatin)/IC50(photoPt): A2780, fold difference vs cisplatin under identical conditions
Outline: as §1

DNA = assay: Comet assay; assay type: cell-based, human; settings: +UVA 5 J cm^−2, then H2O2
[7] = +365 nm (5 J cm^−2 UVA), 1 h treatment, neutral red dye uptake
[8] = Dark (sham irradiated), neutral red dye uptake

| Molecule | IC50 (cisplatin)/IC50(photoPt) [1] | IC50 (cisplatin)/IC50(photoPt) [2] | phototoxicity / photocytotoxicity (HaCaT, A2780, A2780CIS) | IC50 (cisplatin)/IC50(photoPt) [3] | fold more cytotoxic following irradiation than treatment with cisplatin (a number of cell lines) | IC50 [4, 7] [µM] | IC50 [4, 8] [µM] | IC50 ([5]; +365 nm (5 J cm^−2 UVA)) [µM] | IC50 ([5]; Dark (sham irradiated)) [µM] | IC50 ([6]; A2780, +365 nm (5 J cm^−2 UVA)) [µM] | IC50 ([6]; A2780, Dark (sham irradiated)) [µM] | IC50 (cisplatin)/IC50(photoPt) [6] | IC50 ([4]; Homo sapiens, light or radiation study) [µM] | IC50 ([4]; Homo sapiens, light or radiation study, 1 h) [µM] | fold less phototoxic than 7t ([4]; HaCaT cells, UVA) | IC50 (cisplatin)/IC50(photoPt) ([5]; fold difference vs cisplatin under identical conditions) | inhibition of DNA migration (DNA crosslinking), irradiated samples (DNA) |
| --- | --- | --- | --- | --- | --- | --- | --- | --- | --- | --- | --- | --- | --- | --- | --- | --- | --- |
| trans,trans,trans-[Pt(N3)2(OH)2(NH3)(py)] [Complex 7t] | 15.4 | 80.0 | the most phototoxic molecule tested; also recorded: the most phototoxic complex which still maintains dark stability | 21.2 | up to 90 × |  |  |  |  |  |  |  |  |  |  |  |  |
| cis,trans,cis-[Pt(N3)2(OH)2(NH3)(pentylamine)] [Complex 6c] |  |  |  |  |  | 224 | > 240 | > 240 | > 240 | > 240 | > 240 | 0.6 |  |  |  |  |  |
| CN(C)CCCN1c2ccccc2Sc2ccc(Cl)cc21 [CPZ, Chlorpromazine, reference compound] |  |  |  |  |  |  |  |  |  |  |  |  | 240 | 9 |  |  |  |
| cis,trans,cis-[Pt(N3)2(OH)2(NH3)(propylamine)] [Complex 4c] |  |  |  |  |  | 204 | > 257 |  |  | 93.4 | > 257 | 1.6 |  |  |  |  |  |
| cis,trans,cis-[Pt(N3)2(OH)2(NH3)(pyridine)] [Complex 7c] |  |  | the most phototoxic cis compounds investigated |  |  | 101 | > 244 | 109 | > 244 | 79.6 | > 244 | 1.9 |  |  | approximately 10 fold | 2.4 | more effective at inhibiting DNA migration (at low doses) |

Reference: paper PMC2933822 (Chemical research in toxicology, 2010)
